Screening results from PubChem BioAssay.
TDP2 absorb: blocks human TDP2 phosphodiesterase activity. O95551. recombinant TDP2, T5PNP hydrolysis, p-nitrophenol absorbance 415 nm. inhibition, % at 12.8 µM. actives 0.34% (n = 370,000);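 active = inhibition above the mean of all tested compounds plus 3 SD, set per campaign, cut at about 25% in these data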;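 also: 0% = DMSO with enzyme and 100% = buffer with substrate but no TDP2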
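Assay system: recombinant human TDP2 / Reagent: T5PNP substrate at 5 mM, a TopII-DNA adduct mimic / Measured by: epi absorbance from released p-nitrophenol / Evaluation: % inhibition relative to enzyme-containing and enzyme-free wells / Control set: enzyme-free and DMSO wells / Replicates: each compound tested once, singlicate / Schedule: enzyme reaction with compound for 2 h at 37 °C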
core dimer inh: HCV core protein dimerization inhibition; inhibition, % at 5 µM; TR-FRET GST/Flag-core106 dimerization, 1536-well; AID 1899; actives 0.33% (n = 300,000);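 active = inhibition above the mean of all tested compounds plus 3 SD, set per screening campaign, cut at about 45% in these data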
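Assay system – GST-tagged and Flag-tagged HCV core protein residues 1-106 · Quantity – core106 proteins, GST 13.5 nM and Flag 17 nM · Benchmarks – unlabelled core106 and no-GST-core106 wells · Read-out basis – percent inhibition of core106 dimerization signal · Detection – time-resolved FRET, ex 340 nm, em 617 and 671 nm · Schedule – 4 h at 22.5 °C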
LEDGF integ inh: blocks HIV-1 LEDGF/p75-dependent DNA integration | actives 0.64% (n = 370,000) | TR-FRET IN-LEDGF/p75 DNA integration, Eu/Cy5 | inhibition, % at 3.7 µM | AID 743269;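 active = inhibition above the screen-wide mean plus 3 SD, cut at about 13% in these data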;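 also: signal is the Cy5 over europium emission ratio at 671 and 618 nm; 0% = plate median of compound wells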
MBD2 DNA inh: inhibitors of human MBD2 binding to methylated oligonucleotide; TR-FRET; inhibition, % at 4.4 µM; actives 0.31% (n = 370,000); in the data active = inhibition above about 13%
Target sequence (Q9UBB5 whole entry, looked up): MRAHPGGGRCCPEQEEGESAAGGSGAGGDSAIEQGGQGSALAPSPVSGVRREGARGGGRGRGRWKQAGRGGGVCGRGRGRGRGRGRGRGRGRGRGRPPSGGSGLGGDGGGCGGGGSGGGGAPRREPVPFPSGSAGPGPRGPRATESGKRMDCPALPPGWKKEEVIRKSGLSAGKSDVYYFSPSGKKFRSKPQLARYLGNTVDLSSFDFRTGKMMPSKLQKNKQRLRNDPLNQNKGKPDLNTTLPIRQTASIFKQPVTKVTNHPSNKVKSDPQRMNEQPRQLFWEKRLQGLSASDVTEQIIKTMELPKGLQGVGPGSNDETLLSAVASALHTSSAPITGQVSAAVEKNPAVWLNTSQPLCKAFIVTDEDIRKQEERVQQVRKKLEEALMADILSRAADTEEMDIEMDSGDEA
UHRF1 binding: human UHRF1 methylated DNA binding inhibitors; UHRF1 binding to methylated oligo, TR-FRET; inhibition, % at 4.4 µM; actives 0.75% (n = 370,000); in the data active = inhibition above about 21%;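 also: UHRF1 SRA domain binding a hemimethylated CpG hairpin DNA probe; 0% = median of test compound wells and 100% = reference inhibitor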
* = called active by the depositor. Shown are actives, neighbours in structure and some others; about 1.8% of the full set was active somewhere.

What do the screens show for `CCCNC(=O)c1ccc(N2CCC3(CC2)CC(c2ccccc2)=NO3)c(NC(=O)c2ccccc2)c1`?
TDP2 absorb: -5; core dimer inh: 16; LEDGF integ inh: -1; MBD2 DNA inh: -3; UHRF1 binding: -1

How did O=S1(=O)c2c(cccc2N2CCSCC2)Oc2ccccc2CN1Cc1cn(Cc2ccccc2C(F)(F)F)nn1 do in these assays?
TDP2 absorb: -7; LEDGF integ inh: 7; MBD2 DNA inh: 3; UHRF1 binding: 5

Results for O=C(CN1C(=O)/C(=C/c2cccc(Br)c2)SC1=S)NC1=NCCS1 ?
TDP2 absorb: 4; core dimer inh: 50*; LEDGF integ inh: 2; MBD2 DNA inh: 0; UHRF1 binding: -5

How did CCOC(=O)C1=C(COc2ccccc2)NC(=O)NC1c1ccc(Cl)cc1 (configuration not stated) do in these assays?
TDP2 absorb: -2; core dimer inh: 14; LEDGF integ inh: 2; MBD2 DNA inh: 4; UHRF1 binding: 3

What do the screens show for `Cc1csc(NC(=O)CSc2nc3[nH]c(=O)cc(O)c3s2)n1`?
TDP2 absorb: 2; LEDGF integ inh: 3; MBD2 DNA inh: -6; UHRF1 binding: -1

What do the screens show for `COC(=O)[C@]12C[C@H](CC(=O)N3CCN(C(=O)c4ccco4)CC3)C(=O)N(Cc3ccco3)C1=C[C@H](C(C)C)O[C@@H]2C1CC1`?
TDP2 absorb: -5; LEDGF integ inh: 3; MBD2 DNA inh: 6; UHRF1 binding: 4

Results for CCOC(=O)[C@@H](CCc1ccccc1)N[C@@H](C)C(=O)N1CCC[C@H]1C(=O)O ?
TDP2 absorb: 3; LEDGF integ inh: -2; MBD2 DNA inh: 2; UHRF1 binding: 1

How did CC(/C=C1\SC(=S)N(NC(=O)c2ccc(C)cc2)C1=O)=C\c1ccccc1 do in these assays?
core dimer inh: 67*

What do the screens show for `CCN(CC)C(=O)CN1C(=O)C2CCCCN2C(=O)c2ccccc21` (configuration not stated)?
TDP2 absorb: -5; LEDGF integ inh: -6; MBD2 DNA inh: -1; UHRF1 binding: 4

What do the screens show for `COc1ccc(Cc2ccccc2C(=O)O)cc1`?
TDP2 absorb: 5; LEDGF integ inh: 3; MBD2 DNA inh: 2; UHRF1 binding: 3

How did COc1ccc(OC)c(CNc2c(C=O)c(=O)[nH]c3ccccc23)c1 do in these assays?
TDP2 absorb: 4; core dimer inh: -4; LEDGF integ inh: 1; MBD2 DNA inh: -3; UHRF1 binding: 43*

Results for O=C(c1cccc(I)c1)N1CCC(Oc2cccnc2)CC1 ?
TDP2 absorb: -2; LEDGF integ inh: 0; MBD2 DNA inh: 1; UHRF1 binding: 2

How did CCCN(C(=O)CSc1nnnn1C)C1CCS(=O)(=O)C1 (configuration not stated) do in these assays?
TDP2 absorb: -1; core dimer inh: 3; LEDGF integ inh: 3; MBD2 DNA inh: 3; UHRF1 binding: 22*

Results for COC1=C(Br)C(=O)c2nc(C)ccc2C1=O ?
TDP2 absorb: 25*; LEDGF integ inh: 65*; MBD2 DNA inh: 6; UHRF1 binding: 39*

Results for O=C(CSc1nnc(-c2ccco2)n1Cc1ccccc1)c1ccccc1 ?
TDP2 absorb: -3; core dimer inh: 19; LEDGF integ inh: 1; MBD2 DNA inh: 4; UHRF1 binding: -2

How did CCOc1ccccc1NC(=O)C1=C(C)NC(=O)NC1c1cccc(OC)c1OC (configuration not stated) do in these assays?
TDP2 absorb: -4; core dimer inh: 5; LEDGF integ inh: 3; MBD2 DNA inh: 10; UHRF1 binding: 23*

Results for COc1ccc(C2(c3ccc(OC)cc3)NC(=O)N(CC(=O)Nc3ccccc3)C2=O)cc1 ?
TDP2 absorb: -4; core dimer inh: 10; LEDGF integ inh: 3; MBD2 DNA inh: -5; UHRF1 binding: 0

How did COc1cc(C)nc(N(C)S(=O)(=O)c2ccccc2Cl)n1 do in these assays?
TDP2 absorb: 21; core dimer inh: -2; LEDGF integ inh: 12; MBD2 DNA inh: 9; UHRF1 binding: 28*

What do the screens show for `CCOC(=O)C1=C(C)N(c2ccc(OC)cc2)C(=O)/C1=C\c1cccs1`?
TDP2 absorb: 3; core dimer inh: 12; LEDGF integ inh: 2; MBD2 DNA inh: 8; UHRF1 binding: 25*

Results for Cc1ccc(CSc2nc3c(c(=O)[nH]2)CCC3)cc1 ?
TDP2 absorb: -4; core dimer inh: -4; LEDGF integ inh: 2; MBD2 DNA inh: 1; UHRF1 binding: 58*

How did CCCCNC(=O)C[C@@H]1C(=O)N(CCc2ccc(Cl)cc2)/C2=C/CCCCC[C@@]21C(=O)OCC do in these assays?
TDP2 absorb: 6; LEDGF integ inh: 0; MBD2 DNA inh: -2; UHRF1 binding: -2

Results for O=C(O)c1ccc(/C=N/NC(=O)c2ccc(F)cc2)cc1 ?
TDP2 absorb: 2; core dimer inh: 2; LEDGF integ inh: 1; MBD2 DNA inh: -5; UHRF1 binding: 0

How did O=C(O)c1cccc(N/N=C/c2cccc3ccccc23)c1 do in these assays?
TDP2 absorb: 9; core dimer inh: -12; LEDGF integ inh: -1; MBD2 DNA inh: -3; UHRF1 binding: 42*

Results for O=C1C(Cl)=C(NCCc2ccccc2)C(=O)c2ccccc21 ?
TDP2 absorb: 19; LEDGF integ inh: 7; MBD2 DNA inh: -18; UHRF1 binding: -17

What do the screens show for `COc1ccccc1C(=O)NC1CCCCN(Cc2cccc(C(F)(F)F)c2)C1=O` (configuration not stated)?
TDP2 absorb: -4; LEDGF integ inh: 5; MBD2 DNA inh: -5; UHRF1 binding: -5

Results for Cc1ccc(-c2csc3nc4ccc(C(=O)NCCO)cc4c(=O)n23)cc1 ?
TDP2 absorb: -2; core dimer inh: -6; LEDGF integ inh: 1; MBD2 DNA inh: -4; UHRF1 binding: -2

Results for Cc1ccc(-n2c(Cc3cccs3)nnc2SCc2ccc(C#N)cc2)cc1 ?
TDP2 absorb: -1; LEDGF integ inh: 1; MBD2 DNA inh: -2; UHRF1 binding: -2

What do the screens show for `CCn1cc(C(=O)N[C@H](C(=O)NC(C)(C)CO)C(C)C)c(=O)c2cc3c(cc21)OCO3`?
TDP2 absorb: 25*; core dimer inh: 13; LEDGF integ inh: 0; MBD2 DNA inh: -4; UHRF1 binding: -2

Results for C=C(C)C(=O)Nc1cccc(C2=NOC3(C2)C[C@H](C(N)=O)N(C(=O)c2ccccc2)C3)c1 (some centres not stated) ?
TDP2 absorb: -7; core dimer inh: -38; LEDGF integ inh: 1; MBD2 DNA inh: 9; UHRF1 binding: 26*

What do the screens show for `c1ccc(OCc2nnc3sc(C4COc5ccccc5O4)nn23)cc1` (configuration not stated)?
TDP2 absorb: 4; core dimer inh: 51*; LEDGF integ inh: 1; MBD2 DNA inh: 6; UHRF1 binding: -3
